From PubChem BioAssay
A selection: hits, their analogues and other compounds. The true share with any hit is near 4%.
GPR7 antag: GPR7 receptor antagonists, primary screen, cell-based, fluorescence, single concentration | Neuropeptides B/W receptor type 1 (Homo sapiens), P48145 | GPR7-expressing cells, fluorescence antagonist assay | inhibition, % at 4.4 µM | hit rate 1.1% among 290,000 | AID 1861, 2009; in the data active = inhibition above about 16%, passing the limit was not always enough;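 also: cells stimulated with the agonist NPW; 0% = agonist with vehicle and 100% = vehicle without agonist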
TAAR1 agonist: human TAAR1 agonists, primary screen, Fluo-8 calcium fluorescence, CHO RD-HGA16 cells. Trace amine-associated receptor 1 (Homo sapiens), Q96RJ0. vehicle wells 0%, saturating PEA agonist 100%. activation, % at 3 µM. hit rate 0.99% among 360,000;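 active = activation above the mean activation of all test compounds in the run plus 3 SD, cut at about 38% in these data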
Target sequence (Q96RJ0 whole entry, looked up): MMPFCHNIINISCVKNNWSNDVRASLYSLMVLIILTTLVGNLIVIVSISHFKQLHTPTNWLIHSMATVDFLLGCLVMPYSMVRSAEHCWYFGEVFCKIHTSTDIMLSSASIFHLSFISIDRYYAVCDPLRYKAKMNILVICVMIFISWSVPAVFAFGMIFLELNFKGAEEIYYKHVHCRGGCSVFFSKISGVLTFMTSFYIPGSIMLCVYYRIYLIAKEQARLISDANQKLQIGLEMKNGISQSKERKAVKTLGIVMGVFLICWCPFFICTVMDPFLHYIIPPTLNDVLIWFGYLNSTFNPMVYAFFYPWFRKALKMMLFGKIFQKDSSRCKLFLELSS
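Signal – calcium-sensitive Fluo-8 signal, excitation 470-495, emission 515-575 nm · System – RD-HGA16 (CHO) cells co-expressing Gα16 and hTAAR1 · Incubation – 17-24 h seeding, 75 min 37 °C dye, 30 min RT · Compound dosing – 3 µM single concentration · Repeats – no replicates (n 1)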
DAGLB inhibitor: DAGLB lipase inhibitors, primary screen, biochemical, fluorescence, HTS. HEK293T DAGLB membrane lysate, EnzChek fluorogenic substrate. inhibition, % at 5.17 µM. hit rate 0.059% among 340,000. AID 504411, 2011; in the data active = inhibition above about 34%;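 also: 0% = enzyme with vehicle and 100% = wells lacking enzyme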
MPTP inh: mitochondrial permeability transition pore inhibitors, primary screen, biochemical, isolated mouse mitochondria, absorbance; Ca2+ swelling absorbance, 30 min; inhibition, % at 10 µM; hit rate 1.4% among 360,000; AID 602449, 2012;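 active = inhibition of 50% or more, scaled per plate between neutral and stimulator controls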;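 also: 0% = DMSO wells given calcium and 100% = 1 mM EGTA wells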
TAAR1 antag: human TAAR1 antagonists, primary screen, Fluo-8 calcium fluorescence, CHO RD-HGA16 cells | hit rate 1.5% among 360,000 | Trace amine-associated receptor 1 (Homo sapiens), Q96RJ0 | antagonist | inhibition, % at 3 µM;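 active = inhibition above a per-plate cutoff, the mean inhibition of test compounds on that plate plus 3 SD, cut at about 49% in these data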;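 also: 0% = DMSO plus EC80 beta-PEA response and 100% = DMSO alone without agonist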
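Assay system: CHO-derived RD-HGA16 cells stably expressing human TAAR1 plus Gα16. Timing: 140 s kinetic read after compound, 140 s after agonist. Technique: kinetic Fluo-8 calcium fluorescence measurement. Measure: % inhibition of agonist calcium response.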
GPR7 antag cf: GPR7 receptor antagonists, confirmation, cell-based, fluorescence, single concentration | shares compounds with GPR7 antag | GPR7-expressing cells, calcium fluorescence antagonist mode | inhibition, % at 4.4 µM | hit rate 52% among 2,400; in the data active = inhibition above about 24%;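 also: stimulated with the GPR7 agonist NPW; 0% = agonist plus vehicle and 100% = vehicle alone without agonist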
MCHR1 antagonist: MCHR1 antagonists in cells, counter-screen for GPR7 antagonist project, cell-based, fluorescence, human | shares compounds with GPR7 antag | MCHR1-expressing cells, fluorescence antagonist assay | inhibition, % at 4.4 µM | hit rate 62% among 2,400; in the data active = inhibition above about 22%;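 also: 0% = vehicle with agonist and 100% = vehicle without agonist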
* = called active by the depositor; . = no result shown.

SMILES	GPR7 antag	TAAR1 agonist	DAGLB inhibitor	MPTP inh	TAAR1 antag	GPR7 antag cf	MCHR1 antagonist
CCC(=O)N/C(=N/c1nc(C)cc(C)n1)Nc1ccc(C)cc1	9.1	3.1	-3.9	0.4	-8.1	.	.
CC(C(=O)N1CCCC1)N(c1ccc(Cl)cc1)S(C)(=O)=O (centres undefined)	.	-0.9	-1.3	-0.4	9.4	.	.
CN(CCC#N)C(=O)COC(=O)c1c2c(nc3ccccc13)/C(=C/c1ccco1)CC2	-8.6	-0.8	-0.1	4.7	-10.9	.	.
Cc1sc(NC(=O)C2CCCCC2C(=O)O)c(C(N)=O)c1-c1ccccc1 (centres undefined)	3.8	9.2	1.3	0.8	-3.7	.	.
O=[N+]([O-])c1ccc(C2CC(c3ccccc3)=Nc3ccccc3S2)cc1 (centres undefined)	18.1	-1.4	-3.3	-1.2	-9.0	-1.0	73.7*
COC(=O)c1cc2c(c3c4cc(F)ccc4n(S(=O)(=O)c4ccc(C)cc4)c13)C(=O)N(c1ccc(OC)cc1)C2	.	-1.5	.	.	-22.4	.	.
CCCCOC(=O)c1ccc(NC(=O)Nc2ccc(OC)c(OC)c2)cc1	-12.0	11.7	-3.7	-15.5	41.1	.	.
O=c1c2c(nc3c(-c4ccccc4)c[nH]n13)CCC2	-4.7	-1.5	2.1	-0.4	-4.9	.	.
COc1ccc(S(=O)(=O)N2CCCN(CC(=O)Nc3ccccc3F)CC2)cc1	29.9*	-0.2	-1.4	0.2	-10.9	3.7	41.7*
CCC(CC)C(=O)Nc1cccc(C(=O)Nc2ccc(S(N)(=O)=O)cc2)c1	-17.8	9.8	-4.7	-1.5	-1.1	.	.
CC(C)CN1C(=O)CN(S(C)(=O)=O)CC1(C)C(=O)Nc1ccc2c(c1)OCCO2 (centres undefined)	.	3.8	.	-1.4	-6.0	.	.
COC(=O)c1c(C)n(-c2ccc(OC)cc2)c2ccc(O)cc12	-14.2	8.3	-2.7	1.3	0.6	.	.
Cc1ccccc1C(=O)Nc1c2c(nn1C(C)(C)C)CS(=O)(=O)C2	22.1*	9.1	-1.5	-0.3	-45.3	9.1	2.8
CCOc1ccc(N/C(=N/c2nc(C)cc(C)n2)NC(=O)CC)cc1	21.1*	5.3	0.3	4.6	-34.5	0.8	7.5
N#C/C(=C/c1ccc(N2CCOCC2)o1)C(=O)NC1CCCCC1	0.6	22.7	-5.9	-1.2	15.6	.	.
COc1cc(C2C(Oc3ccccc3C)C(=O)N2Cc2ccc(F)cc2)cc(OC)c1OC (centres undefined)	22.8*	-2.6	-6.6	-0.3	13.1	16.4	22.7*
CN(C)CCCN(C(=O)C1=COCCO1)c1nc2ccc(Br)cc2s1	35.6*	10.7	2.2	-2.0	7.5	55.2*	64.3*
O=C(NCC1CC1)Nc1ccccc1F	98.7*	-0.5	-1.7	0.5	3.4	-7.3	14.5
CC(C)(C)c1cc(CP(=O)(c2ccccc2)c2ccccc2)cc(C(C)(C)C)c1O	35.2*	3.6	-3.4	-1.2	6.8	29.9*	42.4*
COCCNC(=O)C1CCCN(C(=O)c2ccc(C(F)(F)F)nc2C)CC1 (centres undefined)	.	4.1	.	-0.6	-4.2	.	.
Cc1nc(-c2ccc(S(=O)(=O)N3CCOCC3)cc2)cs1	27.2*	0.5	-0.8	-2.0	5.9	-7.1	15.9
